# Paper PMC8458242 (Biochimie, 2021)
# Entries after “also recorded” stand apart in the source; their conditions may differ. Like-named read-outs stand apart in the source and are kept apart here.
# Key:
# CMV AD169 = assay: Anti-CMV activity in WS1 cell cultures; type: cell-based, Human cytomegalovirus; conditions: human fibroblast WS1 cell line infected with CMV AD169, 5 days, n=3
# [1] = Viability assay in WS1 cell cultures; type: cell-based, human; conditions: human, WS1 cells
# CMV (AD169) = assay: Anti-CMV activity in HIV-1/CMV coinfected human tissues ex vivo; type: cell-based, Human cytomegalovirus; conditions: for inhibition of number of CMV DNA copies/μL: HIV-1/CMV-coinfected human lymphoid tissue, 10 μM, 15 days
# In short: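 Human tonsil tissue blocks (2-3 mm) cultured on collagen sponge at the air-liquid interface in RPMI 1640 with 15% FBS. Blocks pretreated with test compound (10 μM) 12 h before simultaneous infection with HIV-1 X4LAI.04 and CMV AD169 stocks. Medium changed every 3 days; 15 days at 37°C. CMV DNA in culture medium measured by real-time PCR, as percent of untreated control. Means ± SEM, 3 or 6 donors.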
# [2] = Viability assay in MT-4 cell cultures; type: cell-based, Human; conditions: human, MT-4 cells
# CMV = conditions: cited from earlier work
# MT-4 cells [3] = conditions: cited from earlier work
# HIV-1 (X4LAI.04) = assay: Anti-HIV-1 activity in HIV-1/CMV coinfected human tissues ex vivo; type: cell-based; conditions: for inhibition of HIV-1 replication by controls: coinfected tissues, control drugs, concentration not given, n=3; for inhibition of cumulative production of p24gag: HIV-1/CMV-coinfected human lymphoid tissue, 10 μM, 15 days
# In short: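 Tonsillar tissue blocks (2-3 mm) kept on collagen sponge at the air-liquid interface, RPMI 1640 with 15% FBS. Pretreated with test compound at 10 μM 12 h before coinoculation with HIV-1 X4LAI.04 and CMV AD169. Medium changed every 3 days; cultured 15 days at 37°C. p24gag in medium measured by Luminex bead assay, as percent of untreated control. Means ± SEM, 3 or 6 donors.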
# MT-4 cells [4] = assay: Viability assay in MT-4 cell cultures; type: cell-based, Human
# WS1 cells = assay: Viability assay in WS1 cell cultures; type: cell-based, human; conditions: read-out: Cytotoxicity CC50; WS1 cell line, MTT, three days
# [5] = system: esterase from porcine liver; assay: Hydrolysis of the compounds by esterase from porcine liver; conditions: Tris-HCl buffer pH 8.2, 37 °C
# HIV-1 X4LAI.04 = assay: Anti HIV-1 activity in human tonsillar tissue ex vivo; type: cell-based; conditions: 12 days
# [6] = system: esterase from porcine liver
# [7] = 1 nM (first of five concentrations ranging from 1 nM to 10 μM)
# [8] = 10 μM (fifth of five concentrations ranging from 1 nM to 10 μM)
# [9] = fourth of five concentrations ranging from 1 nM to 10 μM
# [10] = second of five concentrations ranging from 1 nM to 10 μM
# [11] = third of five concentrations ranging from 1 nM to 10 μM
structure (smiles),measurement,setting,value
"O=C(O)Cn1c(=O)ccn(CCCOc2ccc(Br)cc2)c1=O [2a, [3-[3-(4-bromophenoxy)propyl]-2,6-dioxo-3,6-dihydropyrimidin-1(2H)-yl]acetic acid]",Antiviral activity EC50 ± SD,CMV AD169,inactive
same,CC50 at 3 days,[1],965 µM
"O=C(O)Cn1c(=O)ccn(CCCCCOc2ccc(Br)cc2)c1=O [2b, [3-[5-(4-bromophenoxy)pentyl]-2,6-dioxo-3,6-dihydropyrimidin-1(2H)-yl]acetic acid]",CC50 at 3 days,[1],749 µM
"O=C(O)Cn1c(=O)ccn(CCCCCCOc2ccc(Br)cc2)c1=O [2c, [3-[6-(4-bromophenoxy)hexyl]-2,6-dioxo-3,6-dihydropyrimidin-1(2H)-yl]acetic acid]",inhibition of CMV by control compounds,"CMV (AD169); coinfected tissues, control compounds, concentration not given, n=3",68.6 ± 11.3%
same,CC50 at 3 days,[2],> 100 µM
same,CC50 at 3 days,[1],724 µM
"O=C(O)Cn1c(=O)ccn(CCCCCCCCOc2ccc(Br)cc2)c1=O [2d, [3-[8-(4-bromophenoxy)octyl]-2,6-dioxo-3,6-dihydropyrimidin-1(2H)-yl]acetic acid]",CC50 at 3 days,[1],90.5 µM
"O=C(O)Cn1c(=O)ccn(CCCCCCCCCCOc2ccc(Br)cc2)c1=O [2e, [3-[10-(4-bromophenoxy)decyl]-2,6-dioxo-3,6-dihydropyrimidin-1(2H)-yl]acetic acid]",Antiviral activity EC50 ± SD,CMV AD169,inactive
same,CC50 at 3 days,[1],164 µM
"O=C(O)Cn1c(=O)ccn(CCCCCCCCCCCCOc2ccc(Br)cc2)c1=O [2f, [3-[12-(4-bromophenoxy)dodecyl]-2,6-dioxo-3,6-dihydropyrimidin-1(2H)-yl]acetic acid]",Antiviral activity EC50 ± SD,CMV AD169,inactive
same,CC50 at 3 days,[1],22 µM
"Nc1ccn([C@@H]2CS[C@H](CO)O2)c(=O)n1 [3TC, (−)-L-2′,3′-dideoxy-3′-thiacytidine]",effect on CMV replication / anti CMV activity,CMV,no effect on CMV replication
same,CC50,MT-4 cells [3],> 100 µM
same,inhibition of HIV-1 replication by controls,HIV-1 (X4LAI.04),99.7 ± 0.2%
"Cc1cn([C@H]2C[C@H](N=[N+]=[N-])[C@@H](COC(=O)Cn3c(=O)ccn(CCCOc4ccc(Br)cc4)c3=O)O2)c(=O)[nH]c1=O [3a, (3'-azido-3'-deoxytimidine)-2-(3-((4-bromophenoxy)propyl)-2,6-dioxo-2,3-dihydropyrimidin-1(6H)-yl)acetate]",CC50,MT-4 cells [4],82.1 µM
same,CC50,WS1 cells,347 µM
"Cc1cn([C@H]2C[C@H](N=[N+]=[N-])[C@@H](COC(=O)Cn3c(=O)ccn(CCCCCOc4ccc(Br)cc4)c3=O)O2)c(=O)[nH]c1=O [3b, (3'-azido-3'-deoxytimidine)-2-(3-((4-bromophenoxy)pentyl)-2,6-dioxo-2,3-dihydropyrimidin-1(6H)-yl)acetate]",T1/2 of hydrolysis by esterase,[5],7 to 8 h
same,CC50,MT-4 cells [4],> 100 µM
same,CC50,WS1 cells,173 µM
"Cc1cn([C@H]2C[C@H](N=[N+]=[N-])[C@@H](COC(=O)Cn3c(=O)ccn(CCCCCCOc4ccc(Br)cc4)c3=O)O2)c(=O)[nH]c1=O [3c, (3'-azido-3'-deoxytimidine)-2-(3-((4-bromophenoxy)hexyl)-2,6-dioxo-2,3-dihydropyrimidin-1(6H)-yl)acetate]",inhibition of HIV-1 replication,HIV-1 X4LAI.04; [7],0 ± 0.5%
same,inhibition of HIV-1 replication,HIV-1 X4LAI.04; [8],96.2 ± 1.0%
same,inhibition of HIV-1 replication,HIV-1 X4LAI.04; [9],76.5 ± 3.3%
same,inhibition of HIV-1 replication,HIV-1 X4LAI.04; [10],17.9 ± 8.2%
same,inhibition of HIV-1 replication,HIV-1 X4LAI.04; [11],31.4 ± 7.7%
same,inhibition of number of CMV DNA copies/μL,CMV (AD169),86.9 ± 3.3%
same,T1/2 of hydrolysis by esterase,[5],7 to 8 h
same,CC50,MT-4 cells [4],> 100 µM
same,CC50,WS1 cells,393 µM
same,inhibition of cumulative production of p24gag,HIV-1 (X4LAI.04),97.2 ± 2.1%
"Cc1cn([C@H]2C[C@H](N=[N+]=[N-])[C@@H](COC(=O)Cn3c(=O)ccn(CCCCCCCCOc4ccc(Br)cc4)c3=O)O2)c(=O)[nH]c1=O [3d, (3'-azido-3'-deoxytimidine)-2-(3-((4-bromophenoxy)octyl)-2,6-dioxo-2,3-dihydropyrimidin-1(6H)-yl)acetate]",CC50,MT-4 cells [4],> 100 µM
same,CC50,WS1 cells,600 µM
"Cc1cn([C@H]2C[C@H](N=[N+]=[N-])[C@@H](COC(=O)Cn3c(=O)ccn(CCCCCCCCCCOc4ccc(Br)cc4)c3=O)O2)c(=O)[nH]c1=O [3e, (3'-azido-3'-deoxytimidine)-2-(3-((4-bromophenoxy)decyl)-2,6-dioxo-2,3-dihydropyrimidin-1(6H)-yl)acetate]",CC50,MT-4 cells [4],> 100 µM
same,CC50,WS1 cells,182 µM
"Cc1cn([C@H]2C[C@H](N=[N+]=[N-])[C@@H](COC(=O)Cn3c(=O)ccn(CCCCCCCCCCCCOc4ccc(Br)cc4)c3=O)O2)c(=O)[nH]c1=O [3f, (3'-azido-3'-deoxytimidine)-2-(3-((4-bromophenoxy)dodecyl)-2,6-dioxo-2,3-dihydropyrimidin-1(6H)-yl)acetate]",CC50,MT-4 cells [4],> 100 µM
same,CC50,WS1 cells,253 µM
"Nc1ccn([C@@H]2CS[C@H](COC(=O)Cn3c(=O)ccn(CCCCCCOc4ccc(Br)cc4)c3=O)O2)c(=O)n1 [4c, ((−)-L-2′,3′-dideoxy-3′-thiacytidine)-2-(3-((4-bromophenoxy)hexyl)-2,6-dioxo-2,3-dihydropyrimidin-1(6H)-yl)acetate]",inhibition of HIV-1 replication,HIV-1 X4LAI.04; [7],0.6 ± 0.2%
same,inhibition of HIV-1 replication,HIV-1 X4LAI.04; [8],99.6 ± 0.1%
same,inhibition of HIV-1 replication,HIV-1 X4LAI.04; [9],88.6 ± 2.9%
same,inhibition of HIV-1 replication,HIV-1 X4LAI.04; [10],14.6 ± 6.5%
same,inhibition of HIV-1 replication,HIV-1 X4LAI.04; [11],45.7 ± 3.7%
same,inhibition of number of CMV DNA copies/μL,CMV (AD169),78.7 ± 1.7%
same,T1/2 of hydrolysis by esterase,[5],about 24 hrs
same,CC50,MT-4 cells [4],> 100 µM
same,inhibition of cumulative production of p24gag,HIV-1 (X4LAI.04),99.4 ± 0.4%
"Cc1cn([C@H]2C[C@H](N=[N+]=[N-])[C@@H](CO)O2)c(=O)[nH]c1=O [AZT, 2',3'-dideoxy-3'-azidothymidine]",effect on CMV replication / anti CMV activity,CMV,does not have any anti CMV activity; also recorded: no effect on CMV replication
same,CC50,MT-4 cells [3],> 100 µM
same,inhibition of HIV-1 replication by controls,HIV-1 (X4LAI.04),97.0 ± 1.6%
"Nc1nc(O)c2ncn(COC(CO)CO)c2n1 [GCV, ganciclovir, reference compound]",CC50 at 3 days,[1],500 µM
CC(=O)OC[C@H]1O[C@@H](n2cc(C)c(=O)[nH]c2=O)C[C@@H]1OC(C)=O [Thymidine diacetate],hydrolysis totally completed after,[6],5 to 6 h
